Results from ChEMBL document CHEMBL4732196, “Structural optimization towards promising β-methyl-4-acrylamido quinoline derivatives as PI3K/mTOR dual inhibitors for anti-cancer therapy: The in vitro and in vivo biological evaluation” (Eur J Med Chem, 2021).

Legend:
[1] = target: Interleukin-1 receptor-associated kinase 3 (Homo sapiens) (UniProt Q9Y616); assay: Inhibition of human partial length IRAK3 (V147 to E596 residues) expressed in bacterial expression system assessed as residual activity at 10 uM by kinome scan method relative to control
In short: (§1)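 KINOMEscan binding assay, test compound at 10 μM against a 52-kinase panel. % Ctrl = (compound signal − positive control signal)/(negative control signal − positive control signal) × 100, with DMSO as negative control (100%) and a positive control (0%).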

[2] = Toxicity in ICR nude mouse xenografted with U87MG cells assessed as reduction in body weight at 30 to 60 mg/kg, po every other day for 24 days; assay type: organism-based; conditions: in vivo, 576 h, dose 30-60 mg/kg, time 24 day
In short: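 Male ICR nude mice were implanted subcutaneously with 5 × 10^6 U87MG cells. When tumors reached about 200 mm³, mice were randomized and given 30 or 60 mg/kg by oral gavage every other day for 24 days. Body weight and tumor volume (length × width² × 0.5) were recorded every 4 days, with a vehicle-treated group as comparator.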

[3] = target: Cyclin-G-associated kinase (Homo sapiens) (UniProt O14976); assay: Inhibition of human partial length GAK (G13 to Y338 residues) expressed in bacterial expression system assessed as residual activity at 10 uM by kinome scan method relative to control; in short: as §1
[4] = target: Phosphatidylinositol 4-kinase beta (Homo sapiens) (UniProt Q9UBF8); assay: Inhibition of human partial length PIK4CB (M1 to M828 residues) expressed in mammalian expression system assessed as residual activity at 10 uM by kinome scan method relative to control
In short: (§2)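 KINOMEscan competitive binding screen at 10 μM test compound against a 52-kinase panel. Output is % Ctrl = (test signal − positive control signal)/(negative control signal − positive control signal) × 100. DMSO is the negative control (100%) and the positive control is set to 0%.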

[5] = target: Activin receptor type-2A (Homo sapiens) (UniProt P27037); assay: Inhibition of human partial length ACVR2A (V171 to T499 residues) expressed in bacterial system assessed as residual activity at 10 uM by kinome scan method relative to control; in short: as §1
[6] = target: Cyclin-dependent kinase 8 (Homo sapiens) (UniProt P49336); assay: Inhibition of human partial length CDK8 (M1 to T360 residues) expressed in bacterial system assessed as residual activity at 10 uM by kinome scan method relative to control; in short: as §1
[7] = target: T1, Serine/threonine-protein kinase mTOR (Homo sapiens, UniProt P42345); assay: Inhibition of recombinant human N-terminal FLAG-tagged mTOR (1362 to end amino acids) using ULight-4E-BP1 as substrate incubated for 1 hr by LANCE Ultra assay
[8] = target: Phosphatidylinositol 4-phosphate 3-kinase C2 domain-containing subunit beta (Homo sapiens) (UniProt O00750); assay: Inhibition of human partial length PIK3C2B (M1 to L1634 residues) expressed in bacterial expression system assessed as residual activity at 10 uM by kinome scan method relative to control; in short: as §1
[9] = target: Dual specificity mitogen-activated protein kinase kinase 7 (Homo sapiens) (UniProt O14733); assay: Inhibition of human full length MKK7 (M1 to R419 residues) expressed in mammalian expression system assessed as residual activity at 10 uM by kinome scan method relative to control; in short: as §1
[10] = target: Activin receptor type-2B (Homo sapiens) (UniProt Q13705); assay: Inhibition of human partial length ACVR2B (H169 to D504 residues) expressed in bacterial system assessed as residual activity at 10 uM by kinome scan method relative to control; in short: as §1
[11] = target: Cyclin-dependent kinase 14 (Homo sapiens) (UniProt O94921); assay: Inhibition of human full length PFTK1 (M1 to H451 residues) expressed in bacterial expression system assessed as residual activity at 10 uM by kinome scan method relative to control; in short: as §1
[12] = target: Ankyrin repeat and protein kinase domain-containing protein 1 (Homo sapiens) (UniProt Q8NFD2); assay: Inhibition of human partial length ANKK1 (M1 to A305 residues) expressed in bacterial system assessed as residual activity at 10 uM by kinome scan method relative to control; in short: as §1
[13] = target: T1, Serine/threonine-protein kinase mTOR; assay: Inhibition of human partial length mTOR (L1382 to W2549 residues) expressed in mammalian expression system assessed as residual activity at 10 uM by kinome scan method relative to control; in short: as §2
[14] = target: Phosphatidylinositol 4,5-bisphosphate 3-kinase catalytic subunit gamma isoform (Homo sapiens, UniProt P48736); assay: Inhibition of recombinant human full-length His-tagged PI3Kgamma expressed in baculovirus expression system using PIP2 as substrate measured after 1 hr by ADP-glo assay
[15] = target: Dual specificity mitogen-activated protein kinase kinase 5 (Homo sapiens) (UniProt Q13163); assay: Inhibition of human partial length MEK5 (L98 to P448 residues) expressed in mammalian expression system assessed as residual activity at 10 uM by kinome scan method relative to control; in short: as §1
[16] = target: Phosphatidylinositol 4-phosphate 5-kinase type-1 alpha (Homo sapiens) (UniProt Q99755); assay: Inhibition of human full length PIP5K1A (M1 to H562 residues) expressed in bacterial expression system assessed as residual activity at 10 uM by kinome scan method relative to control; in short: as §1
[17] = target: Phosphatidylinositol 3-kinase catalytic subunit type 3 (Homo sapiens) (UniProt Q8NEB9); assay: Inhibition of human partial length VPS34 (S282 to H879 residues) expressed in mammalian expression system assessed as residual activity at 10 uM by kinome scan method relative to control; in short: as §2
[18] = target: Serine/threonine-protein kinase 32A (Homo sapiens) (UniProt Q8WU08); assay: Inhibition of human full length YANK1 (M1 to L396 residues) expressed in mammalian expression system assessed as residual activity at 10 uM by kinome scan method relative to control; in short: as §1
[19] = Half life in Sprague-Dawley rat at 5 mg/kg, po; assay type: ADME, organism-based; conditions: in vivo
In short: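 Male Sprague-Dawley rats (n = 3) given a single oral gavage of 5 mg/kg as a homogeneous opaque suspension in 0.5% methylcellulose; plasma concentration-time curves used to derive mean PK parameters.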

[20] = target: Phosphatidylinositol 4-phosphate 5-kinase type-1 gamma (Homo sapiens) (UniProt O60331); assay: Inhibition of human full length PIP5K1C (M1 to H562 residues) expressed in bacterial expression system assessed as residual activity at 10 uM by kinome scan method relative to control; in short: as §1
[21] = target: Phosphatidylinositol 4,5-bisphosphate 3-kinase catalytic subunit alpha isoform (Homo sapiens, UniProt P42336); assay: Inhibition of human partial length PIK3CA (R108 to N1068 residues) expressed in mammalian expression system assessed as residual activity at 10 uM by kinome scan method relative to control; in short: as §2
[22] = target: Microtubule-associated serine/threonine-protein kinase 1 (Homo sapiens) (UniProt Q9Y2H9); assay: Inhibition of human partial length MAST1 (S346 to V730 residues) expressed in bacterial expression system assessed as residual activity at 10 uM by kinome scan method relative to control; in short: as §1

Chain of Phosphatidylinositol 4,5-bisphosphate 3-kinase catalytic subunit gamma isoform (P48736 whole entry, the tested form may be a part, canonical isoform): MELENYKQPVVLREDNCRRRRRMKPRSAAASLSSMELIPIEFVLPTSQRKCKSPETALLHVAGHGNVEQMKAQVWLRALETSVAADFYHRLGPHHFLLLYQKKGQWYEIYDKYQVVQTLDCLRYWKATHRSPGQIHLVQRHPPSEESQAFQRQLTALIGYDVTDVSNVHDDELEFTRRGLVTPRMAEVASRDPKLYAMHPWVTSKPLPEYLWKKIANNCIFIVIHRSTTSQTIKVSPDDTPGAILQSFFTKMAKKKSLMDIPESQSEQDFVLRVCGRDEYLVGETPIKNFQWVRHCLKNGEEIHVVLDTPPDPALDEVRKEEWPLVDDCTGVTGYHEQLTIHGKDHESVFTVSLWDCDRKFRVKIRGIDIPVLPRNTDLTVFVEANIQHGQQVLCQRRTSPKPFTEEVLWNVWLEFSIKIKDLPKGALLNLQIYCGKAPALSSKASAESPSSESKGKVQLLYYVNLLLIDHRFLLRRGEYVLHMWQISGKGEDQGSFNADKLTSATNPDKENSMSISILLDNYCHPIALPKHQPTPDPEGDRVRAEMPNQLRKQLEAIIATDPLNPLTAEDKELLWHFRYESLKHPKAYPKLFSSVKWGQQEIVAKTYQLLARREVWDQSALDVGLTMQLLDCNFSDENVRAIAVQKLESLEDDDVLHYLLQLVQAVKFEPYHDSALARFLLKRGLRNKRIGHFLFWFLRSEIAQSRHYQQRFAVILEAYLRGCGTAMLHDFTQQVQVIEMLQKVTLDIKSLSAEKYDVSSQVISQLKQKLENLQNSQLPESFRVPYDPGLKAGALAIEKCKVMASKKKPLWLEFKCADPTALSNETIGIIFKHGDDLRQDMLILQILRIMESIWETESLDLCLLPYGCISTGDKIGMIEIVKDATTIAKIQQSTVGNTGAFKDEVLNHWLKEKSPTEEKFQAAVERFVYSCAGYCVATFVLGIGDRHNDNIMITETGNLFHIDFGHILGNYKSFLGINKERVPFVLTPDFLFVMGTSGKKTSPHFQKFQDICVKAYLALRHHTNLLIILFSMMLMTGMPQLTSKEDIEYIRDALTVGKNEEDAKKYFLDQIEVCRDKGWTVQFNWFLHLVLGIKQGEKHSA
Chain of Cyclin-G-associated kinase (Homo sapiens) (O14976 whole entry, the tested form may be a part): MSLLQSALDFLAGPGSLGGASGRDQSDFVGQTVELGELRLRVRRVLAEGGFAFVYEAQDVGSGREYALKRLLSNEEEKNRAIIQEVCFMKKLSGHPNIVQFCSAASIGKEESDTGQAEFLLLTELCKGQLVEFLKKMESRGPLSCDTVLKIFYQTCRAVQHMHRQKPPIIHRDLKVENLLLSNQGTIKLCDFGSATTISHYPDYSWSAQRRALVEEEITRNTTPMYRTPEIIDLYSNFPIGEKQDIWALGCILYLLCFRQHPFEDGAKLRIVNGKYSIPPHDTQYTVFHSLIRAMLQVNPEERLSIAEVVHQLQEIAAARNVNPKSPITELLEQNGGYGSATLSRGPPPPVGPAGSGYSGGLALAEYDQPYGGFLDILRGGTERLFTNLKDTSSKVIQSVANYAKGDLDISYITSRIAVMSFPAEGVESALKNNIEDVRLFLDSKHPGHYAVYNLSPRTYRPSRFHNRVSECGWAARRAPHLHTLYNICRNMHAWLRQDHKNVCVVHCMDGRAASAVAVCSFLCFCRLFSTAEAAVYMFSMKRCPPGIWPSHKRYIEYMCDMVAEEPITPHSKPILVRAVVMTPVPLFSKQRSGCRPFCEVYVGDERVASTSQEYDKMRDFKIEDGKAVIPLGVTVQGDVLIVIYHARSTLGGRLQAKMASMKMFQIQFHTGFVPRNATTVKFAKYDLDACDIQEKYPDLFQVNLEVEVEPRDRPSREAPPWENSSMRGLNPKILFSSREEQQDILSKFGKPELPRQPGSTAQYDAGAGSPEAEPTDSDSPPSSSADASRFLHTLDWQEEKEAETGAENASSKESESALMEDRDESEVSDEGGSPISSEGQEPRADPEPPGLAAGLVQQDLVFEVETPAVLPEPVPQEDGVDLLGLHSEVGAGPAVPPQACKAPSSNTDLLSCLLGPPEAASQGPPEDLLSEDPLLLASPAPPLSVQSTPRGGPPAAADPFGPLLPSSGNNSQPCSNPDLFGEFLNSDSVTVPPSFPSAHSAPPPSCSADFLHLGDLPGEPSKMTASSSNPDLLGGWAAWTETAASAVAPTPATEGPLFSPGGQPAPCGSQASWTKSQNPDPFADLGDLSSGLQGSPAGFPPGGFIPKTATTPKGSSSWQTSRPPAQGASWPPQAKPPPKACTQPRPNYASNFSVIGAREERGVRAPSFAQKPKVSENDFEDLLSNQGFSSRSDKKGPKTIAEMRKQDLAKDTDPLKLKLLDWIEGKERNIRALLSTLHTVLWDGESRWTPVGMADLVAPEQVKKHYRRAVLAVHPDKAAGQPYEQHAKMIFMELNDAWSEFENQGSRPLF
Chain of Phosphatidylinositol 4-phosphate 5-kinase type-1 alpha (Homo sapiens) (Q99755 whole entry, the tested form may be a part): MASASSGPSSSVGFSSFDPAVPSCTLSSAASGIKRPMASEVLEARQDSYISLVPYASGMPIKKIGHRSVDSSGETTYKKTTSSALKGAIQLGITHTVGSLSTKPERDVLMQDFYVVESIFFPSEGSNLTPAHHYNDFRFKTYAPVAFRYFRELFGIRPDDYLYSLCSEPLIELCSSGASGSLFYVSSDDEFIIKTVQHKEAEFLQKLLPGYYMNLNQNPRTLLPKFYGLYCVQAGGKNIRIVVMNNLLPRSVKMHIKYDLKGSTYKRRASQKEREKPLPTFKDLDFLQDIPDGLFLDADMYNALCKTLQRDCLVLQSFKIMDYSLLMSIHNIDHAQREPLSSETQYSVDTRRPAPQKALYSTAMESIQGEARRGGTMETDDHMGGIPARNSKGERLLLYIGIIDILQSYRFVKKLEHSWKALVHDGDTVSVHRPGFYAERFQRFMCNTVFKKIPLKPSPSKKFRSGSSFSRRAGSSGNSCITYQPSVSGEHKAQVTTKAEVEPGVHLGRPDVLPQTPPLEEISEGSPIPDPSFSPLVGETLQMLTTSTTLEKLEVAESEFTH
Chain of Phosphatidylinositol 3-kinase catalytic subunit type 3 (Homo sapiens) (Q8NEB9 whole entry, the tested form may be a part): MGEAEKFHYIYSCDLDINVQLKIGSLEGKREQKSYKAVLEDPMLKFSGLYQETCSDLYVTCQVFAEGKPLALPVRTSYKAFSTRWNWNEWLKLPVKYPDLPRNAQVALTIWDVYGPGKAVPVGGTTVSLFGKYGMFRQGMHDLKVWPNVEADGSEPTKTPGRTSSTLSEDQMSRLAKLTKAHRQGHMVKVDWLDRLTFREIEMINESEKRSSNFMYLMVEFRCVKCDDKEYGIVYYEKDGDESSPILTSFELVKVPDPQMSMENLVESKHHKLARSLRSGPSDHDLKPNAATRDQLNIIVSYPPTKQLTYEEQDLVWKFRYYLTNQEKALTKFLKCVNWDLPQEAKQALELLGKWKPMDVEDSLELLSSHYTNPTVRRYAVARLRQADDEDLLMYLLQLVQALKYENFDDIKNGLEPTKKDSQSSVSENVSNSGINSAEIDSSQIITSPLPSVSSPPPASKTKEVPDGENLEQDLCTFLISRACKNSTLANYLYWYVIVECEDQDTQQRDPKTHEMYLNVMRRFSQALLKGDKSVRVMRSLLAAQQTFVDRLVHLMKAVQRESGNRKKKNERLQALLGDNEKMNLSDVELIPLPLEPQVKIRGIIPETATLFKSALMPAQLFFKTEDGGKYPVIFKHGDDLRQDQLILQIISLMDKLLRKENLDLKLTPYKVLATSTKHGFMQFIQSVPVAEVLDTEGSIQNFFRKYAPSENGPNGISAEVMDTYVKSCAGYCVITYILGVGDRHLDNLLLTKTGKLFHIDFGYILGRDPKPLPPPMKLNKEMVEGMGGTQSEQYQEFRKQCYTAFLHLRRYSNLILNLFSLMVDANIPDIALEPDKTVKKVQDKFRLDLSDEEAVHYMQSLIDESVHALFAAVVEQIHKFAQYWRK
Chain of Dual specificity mitogen-activated protein kinase kinase 7 (Homo sapiens) (O14733 whole entry, the tested form may be a part): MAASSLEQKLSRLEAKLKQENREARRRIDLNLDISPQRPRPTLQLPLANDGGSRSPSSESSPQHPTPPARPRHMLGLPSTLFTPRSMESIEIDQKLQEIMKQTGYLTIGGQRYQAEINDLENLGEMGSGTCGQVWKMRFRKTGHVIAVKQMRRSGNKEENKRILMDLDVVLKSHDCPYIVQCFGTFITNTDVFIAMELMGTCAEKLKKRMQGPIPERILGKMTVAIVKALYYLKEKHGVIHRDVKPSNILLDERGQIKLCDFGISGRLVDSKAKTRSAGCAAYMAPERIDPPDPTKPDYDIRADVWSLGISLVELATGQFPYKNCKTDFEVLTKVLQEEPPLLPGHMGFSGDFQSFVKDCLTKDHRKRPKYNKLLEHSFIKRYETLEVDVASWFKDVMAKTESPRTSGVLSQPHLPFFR
Chain of Ankyrin repeat and protein kinase domain-containing protein 1 (Homo sapiens) (Q8NFD2 whole entry, the tested form may be a part): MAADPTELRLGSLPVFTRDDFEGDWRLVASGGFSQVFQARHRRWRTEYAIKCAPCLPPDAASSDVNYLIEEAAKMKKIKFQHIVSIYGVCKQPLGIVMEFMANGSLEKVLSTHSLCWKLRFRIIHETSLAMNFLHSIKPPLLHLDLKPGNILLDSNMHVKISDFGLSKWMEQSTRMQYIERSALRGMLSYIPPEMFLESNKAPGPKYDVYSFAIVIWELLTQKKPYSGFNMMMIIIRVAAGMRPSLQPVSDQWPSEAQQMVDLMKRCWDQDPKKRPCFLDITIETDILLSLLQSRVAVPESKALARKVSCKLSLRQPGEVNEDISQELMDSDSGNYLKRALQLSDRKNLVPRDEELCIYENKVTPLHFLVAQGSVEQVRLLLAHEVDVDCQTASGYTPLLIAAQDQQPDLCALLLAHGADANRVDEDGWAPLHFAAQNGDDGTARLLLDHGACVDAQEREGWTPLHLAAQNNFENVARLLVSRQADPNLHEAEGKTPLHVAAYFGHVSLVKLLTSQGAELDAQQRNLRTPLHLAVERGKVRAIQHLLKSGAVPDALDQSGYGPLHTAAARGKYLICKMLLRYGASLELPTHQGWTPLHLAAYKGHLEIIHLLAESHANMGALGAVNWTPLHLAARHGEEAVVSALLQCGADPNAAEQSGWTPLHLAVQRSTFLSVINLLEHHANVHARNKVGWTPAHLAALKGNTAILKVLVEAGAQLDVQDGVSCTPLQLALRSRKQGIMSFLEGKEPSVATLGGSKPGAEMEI

- Activity [1]: 24%
- Activity [3]: 22%
- Activity [4]: 0.55%
- Activity [5]: 100%
- Activity [6]: 96%
- IC50 [7]: 5 nM
- Activity [8]: 0%
- Activity [9]: 73%
- Activity [10]: 100%
- Activity [11]: 78%
- Activity [12]: 100%
- Activity [13]: 0%
- IC50 [14]: 1.3 nM
- Activity [15]: 63%
- Activity [16]: 45%
- Activity [17]: 0.1%
- Activity [18]: 84%
- half-life [19]: 1.85 h
- Activity [20]: 35%
- Activity [21]: 0%
- Activity [22]: 58%
Compound: COc1ncc(-c2ccc3nccc(/C(C)=C/C(=O)N4CCN(C)CC4)c3c2)cc1NS(=O)(=O)c1ccc(F)cc1F
- Activity [2]: Non-Toxic
